Test [1] addresses T1, Metabotropic glutamate receptor 7 (Homo sapiens, UniProt Q14831). Description: Inhibition of forskolin stimulated cAMP accumulation in CHO cells expressing hmGluR7b at a concentration of 500 uM; Inactive.
The target in test [2] is T2, Metabotropic glutamate receptor 4 (Homo sapiens, UniProt Q14833). Description: Inhibition of forskolin stimulated cAMP accumulation in CHO cells expressing hmGluR4a at a concentration of 2000 uM; Inactive. (In general: cAMP levels reflect the balance of adenylyl cyclase and phosphodiesterase activity.)
T2 sequence (Q14833 whole entry): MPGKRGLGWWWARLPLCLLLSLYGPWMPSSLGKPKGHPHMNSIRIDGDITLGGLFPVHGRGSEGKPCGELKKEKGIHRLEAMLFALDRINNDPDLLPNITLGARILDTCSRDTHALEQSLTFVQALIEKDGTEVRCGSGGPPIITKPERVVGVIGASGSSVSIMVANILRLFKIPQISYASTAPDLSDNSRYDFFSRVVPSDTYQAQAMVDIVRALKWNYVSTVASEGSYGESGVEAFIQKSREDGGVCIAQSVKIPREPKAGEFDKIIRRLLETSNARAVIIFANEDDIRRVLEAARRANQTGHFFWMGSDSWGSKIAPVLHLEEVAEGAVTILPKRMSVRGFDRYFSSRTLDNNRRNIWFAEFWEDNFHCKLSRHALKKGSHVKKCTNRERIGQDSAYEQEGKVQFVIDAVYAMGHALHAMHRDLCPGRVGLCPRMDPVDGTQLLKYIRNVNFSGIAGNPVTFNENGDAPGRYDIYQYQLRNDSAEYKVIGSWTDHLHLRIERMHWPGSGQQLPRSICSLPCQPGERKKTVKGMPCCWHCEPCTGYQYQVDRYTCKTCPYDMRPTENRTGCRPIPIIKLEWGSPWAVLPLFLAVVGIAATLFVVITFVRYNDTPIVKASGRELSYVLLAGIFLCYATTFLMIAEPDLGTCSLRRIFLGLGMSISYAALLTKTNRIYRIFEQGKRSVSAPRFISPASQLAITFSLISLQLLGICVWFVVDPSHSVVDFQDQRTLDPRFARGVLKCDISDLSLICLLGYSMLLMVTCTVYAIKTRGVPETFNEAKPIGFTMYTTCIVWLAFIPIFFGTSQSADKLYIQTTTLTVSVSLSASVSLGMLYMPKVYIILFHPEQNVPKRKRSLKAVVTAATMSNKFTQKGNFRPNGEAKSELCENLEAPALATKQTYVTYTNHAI
For test [3], the target named is T1, Metabotropic glutamate receptor 7. Description: Compound was evaluated for the inhibition of forskolin stimulated cAMP accumulation in CHO cells expressing hmGluR7b. In kind it is functional, cell-based. In outline: (§1)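 Human mGluR4a or mGluR7b stably expressed in CHO cells; both enantiomers tested in the same functional assay, with cAMP measured by radioimmunoassay and EC50 values reported.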

Test [4] deals with T2, Metabotropic glutamate receptor 4. Description: Compound was evaluated for the inhibition of forskolin stimulated cAMP accumulation in CHO cells expressing hmGluR4a. In kind it is functional, cell-based. The gist of the method: as §1
The target in test [5] is T3, Metabotropic glutamate receptor 4 (Rattus norvegicus, UniProt P31423). Description: Effective concentration against rat Metabotropic glutamate receptor 4.
T3 sequence (P31423 whole entry): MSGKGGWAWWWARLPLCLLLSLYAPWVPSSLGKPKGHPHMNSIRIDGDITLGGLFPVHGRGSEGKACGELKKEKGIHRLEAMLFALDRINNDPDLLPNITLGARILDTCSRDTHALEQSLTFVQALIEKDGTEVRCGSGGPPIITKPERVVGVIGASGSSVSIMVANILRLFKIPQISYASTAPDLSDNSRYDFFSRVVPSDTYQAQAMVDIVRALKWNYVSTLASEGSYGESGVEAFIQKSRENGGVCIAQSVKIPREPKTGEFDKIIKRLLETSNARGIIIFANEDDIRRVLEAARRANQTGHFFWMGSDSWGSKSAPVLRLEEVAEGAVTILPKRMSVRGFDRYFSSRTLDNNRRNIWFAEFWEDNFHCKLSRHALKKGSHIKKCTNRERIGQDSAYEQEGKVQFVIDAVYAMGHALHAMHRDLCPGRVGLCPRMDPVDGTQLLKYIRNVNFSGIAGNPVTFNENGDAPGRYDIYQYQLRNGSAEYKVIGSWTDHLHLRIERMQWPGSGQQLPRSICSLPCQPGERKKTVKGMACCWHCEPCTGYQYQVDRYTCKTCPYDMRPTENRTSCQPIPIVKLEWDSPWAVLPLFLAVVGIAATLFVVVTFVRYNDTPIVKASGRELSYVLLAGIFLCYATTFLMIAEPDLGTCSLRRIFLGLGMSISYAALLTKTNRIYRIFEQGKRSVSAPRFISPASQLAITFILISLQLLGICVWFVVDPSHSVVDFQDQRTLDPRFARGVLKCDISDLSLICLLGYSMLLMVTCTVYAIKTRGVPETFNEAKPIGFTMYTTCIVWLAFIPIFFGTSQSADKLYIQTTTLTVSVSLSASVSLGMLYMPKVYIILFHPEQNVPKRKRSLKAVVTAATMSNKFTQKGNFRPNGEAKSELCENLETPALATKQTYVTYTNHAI
Test [6] addresses Metabotropic glutamate receptor 2 (Homo sapiens) (UniProt Q14416). Description: Activity against human Metabotropic glutamate receptor 2 up to a concentration of 300 uM; Not active.
The target in test [7] is Glutamate NMDA receptor; GRIN1/GRIN2A (Homo sapiens) (UniProt Q05586+Q12879). Description: Activity against cloned ionotropic N-methyl-D-aspartate glutamate receptor 1/2A; Not active. In kind it is protein-complex assay.
The target in test [8] is Metabotropic glutamate receptor 6 (Homo sapiens) (UniProt O15303). Description: Activity against Metabotropic glutamate receptor 6; Not active.
The target in test [9] is Metabotropic glutamate receptor 5 (Homo sapiens) (UniProt P41594). Description: Activity against human Metabotropic glutamate receptor 5 up to a concentration of 300 uM; Not active.
Sequence of Metabotropic glutamate receptor 5 (Homo sapiens) (P41594 21-1212 limits assumed): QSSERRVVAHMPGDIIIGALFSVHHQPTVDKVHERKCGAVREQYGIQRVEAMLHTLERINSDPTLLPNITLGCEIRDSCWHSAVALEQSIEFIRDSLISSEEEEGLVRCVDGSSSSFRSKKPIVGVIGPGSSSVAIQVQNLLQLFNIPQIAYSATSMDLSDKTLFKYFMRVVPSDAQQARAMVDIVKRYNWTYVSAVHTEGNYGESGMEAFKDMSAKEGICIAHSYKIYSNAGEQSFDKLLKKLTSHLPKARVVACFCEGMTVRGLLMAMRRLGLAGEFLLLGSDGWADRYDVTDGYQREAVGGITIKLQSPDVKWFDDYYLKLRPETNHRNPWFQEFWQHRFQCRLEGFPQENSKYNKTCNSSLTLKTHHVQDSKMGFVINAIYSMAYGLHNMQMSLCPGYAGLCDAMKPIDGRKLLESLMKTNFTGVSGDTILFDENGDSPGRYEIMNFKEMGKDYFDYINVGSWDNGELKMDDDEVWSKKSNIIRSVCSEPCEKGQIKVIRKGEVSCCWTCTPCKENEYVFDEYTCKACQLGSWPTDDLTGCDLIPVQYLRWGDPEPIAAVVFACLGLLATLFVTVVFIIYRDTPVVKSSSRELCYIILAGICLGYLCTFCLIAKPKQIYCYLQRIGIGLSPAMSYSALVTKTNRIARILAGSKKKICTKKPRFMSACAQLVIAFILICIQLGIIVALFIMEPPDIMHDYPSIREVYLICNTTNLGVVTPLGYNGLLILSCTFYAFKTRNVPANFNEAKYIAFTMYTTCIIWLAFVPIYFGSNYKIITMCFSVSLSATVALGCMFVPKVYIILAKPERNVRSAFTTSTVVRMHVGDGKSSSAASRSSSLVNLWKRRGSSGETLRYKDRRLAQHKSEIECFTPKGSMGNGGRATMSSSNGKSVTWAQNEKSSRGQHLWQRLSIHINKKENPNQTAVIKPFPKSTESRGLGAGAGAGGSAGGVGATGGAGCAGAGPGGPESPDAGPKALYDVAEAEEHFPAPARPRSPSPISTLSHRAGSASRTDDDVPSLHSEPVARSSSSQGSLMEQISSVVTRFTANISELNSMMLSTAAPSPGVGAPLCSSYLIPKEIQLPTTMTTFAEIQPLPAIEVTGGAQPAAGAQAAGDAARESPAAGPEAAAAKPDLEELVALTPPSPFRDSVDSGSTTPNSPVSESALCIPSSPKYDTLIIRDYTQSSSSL
In test [10] the target is Metabotropic glutamate receptor 3 (Homo sapiens) (UniProt Q14832). Description: Activity against Metabotropic glutamate receptor 3; Not active.
Sequence of Metabotropic glutamate receptor 3 (Homo sapiens) (Q14832 23-879 limits assumed): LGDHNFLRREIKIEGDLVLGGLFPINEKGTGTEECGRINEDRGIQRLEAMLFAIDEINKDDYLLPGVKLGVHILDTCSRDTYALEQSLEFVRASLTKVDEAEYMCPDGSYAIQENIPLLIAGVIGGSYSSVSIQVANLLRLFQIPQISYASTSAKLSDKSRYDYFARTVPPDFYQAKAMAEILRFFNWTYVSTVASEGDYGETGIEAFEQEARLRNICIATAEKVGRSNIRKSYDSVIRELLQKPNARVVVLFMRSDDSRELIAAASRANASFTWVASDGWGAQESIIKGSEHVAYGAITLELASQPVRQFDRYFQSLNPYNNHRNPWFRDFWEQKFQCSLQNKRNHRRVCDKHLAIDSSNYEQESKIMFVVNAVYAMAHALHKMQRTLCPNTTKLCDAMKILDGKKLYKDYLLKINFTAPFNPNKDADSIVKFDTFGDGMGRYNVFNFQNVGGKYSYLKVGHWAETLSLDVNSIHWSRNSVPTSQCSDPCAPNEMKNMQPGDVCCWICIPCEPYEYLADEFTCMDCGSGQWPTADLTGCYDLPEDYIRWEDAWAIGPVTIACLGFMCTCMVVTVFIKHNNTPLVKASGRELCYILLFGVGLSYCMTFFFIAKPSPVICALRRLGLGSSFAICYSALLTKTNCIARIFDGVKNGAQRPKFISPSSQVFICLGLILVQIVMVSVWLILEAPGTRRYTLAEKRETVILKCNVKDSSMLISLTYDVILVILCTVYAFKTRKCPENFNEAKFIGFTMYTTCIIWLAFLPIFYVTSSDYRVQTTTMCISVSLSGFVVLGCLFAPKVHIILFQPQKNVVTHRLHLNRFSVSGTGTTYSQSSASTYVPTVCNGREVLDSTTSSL
The target in test [11] is Glutamate [NMDA] receptor (Homo sapiens) (UniProt Q05586+Q12879+Q13224+O15399+O60391+Q14957+Q8TCU5). Description: Binding affinity (100 uM) against N-methyl-D-aspartate glutamate receptor using [3H]CPP binding was determined; No activity. The test is classed as protein-complex assay.
The target of test [12] is Glutamate NMDA receptor; GRIN1/GRIN2B (Homo sapiens) (UniProt Q05586+Q13224). Description: Activity against cloned ionotropic N-methyl-D-aspartate glutamate receptor 1/2B; Not active. The test is classed as protein-complex assay.
The target in test [13] is Metabotropic glutamate receptor 3 (Homo sapiens) (UniProt Q14832). Description: Activity against human Metabotropic glutamate receptor 3 up to a concentration of 300 uM; Not active.
The target in test [14] is Metabotropic glutamate receptor 1 (Homo sapiens) (UniProt Q13255). Description: Activity against human Metabotropic glutamate receptor 1 up to a concentration of 300 uM; Not active.
Test [15] addresses T3, Metabotropic glutamate receptor 4. Description: Effective concentration against Metabotropic glutamate receptor 4.
The target in test [16] is Glutamate receptor ionotropic, NMDA 1 (Homo sapiens, UniProt Q05586). Description: Dissociation constant against N-methyl-D-aspartate glutamate receptor using [3H]CPP binding was determined.

A word on the EC50: it is the concentration needed to bring the measured effect to its halfway point. A low value points to an effect from little substance. The Kd is the concentration at which binding is half-saturated. The low end stands for a tighter complex, the high end for a looser complex.

Activity calls are given as the source filed them. The rule behind the calls is not given here.

T1 sequence (Q14831 whole entry): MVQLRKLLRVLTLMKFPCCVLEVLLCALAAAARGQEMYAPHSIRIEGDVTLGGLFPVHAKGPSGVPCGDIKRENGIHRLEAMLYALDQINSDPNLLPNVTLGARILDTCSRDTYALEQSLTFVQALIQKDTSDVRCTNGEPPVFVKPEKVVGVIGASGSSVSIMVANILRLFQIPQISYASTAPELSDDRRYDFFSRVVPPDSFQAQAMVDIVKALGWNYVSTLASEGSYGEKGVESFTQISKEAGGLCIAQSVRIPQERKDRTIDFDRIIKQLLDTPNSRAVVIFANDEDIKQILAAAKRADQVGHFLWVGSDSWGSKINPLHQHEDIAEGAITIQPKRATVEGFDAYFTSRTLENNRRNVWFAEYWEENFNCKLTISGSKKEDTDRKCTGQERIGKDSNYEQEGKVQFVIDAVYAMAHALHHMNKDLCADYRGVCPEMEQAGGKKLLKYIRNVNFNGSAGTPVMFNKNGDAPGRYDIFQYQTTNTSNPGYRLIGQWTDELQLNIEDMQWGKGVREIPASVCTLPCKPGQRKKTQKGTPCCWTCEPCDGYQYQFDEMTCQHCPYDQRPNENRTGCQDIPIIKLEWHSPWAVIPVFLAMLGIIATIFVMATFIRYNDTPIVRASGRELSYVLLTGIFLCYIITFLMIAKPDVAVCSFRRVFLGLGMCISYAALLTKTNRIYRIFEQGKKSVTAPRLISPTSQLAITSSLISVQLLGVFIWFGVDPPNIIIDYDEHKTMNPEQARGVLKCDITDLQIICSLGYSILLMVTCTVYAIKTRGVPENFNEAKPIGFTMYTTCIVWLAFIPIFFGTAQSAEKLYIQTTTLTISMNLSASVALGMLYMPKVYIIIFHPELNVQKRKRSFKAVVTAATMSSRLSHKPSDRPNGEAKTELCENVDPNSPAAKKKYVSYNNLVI

`NC(C(=O)O)c1ccc(P(=O)(O)O)cc1` (stereo not drawn): the half-maximal effective concentration (EC50) entry in test [1] and in test [2] was “Not Active” in each case.
In the case of `NC(C(=O)O)c1ccc(P(=O)(O)O)cc1` (stereo in doubt) [listing 1 of 2 here], the EC50 turned out to be 185 µM in test [3] and 5.2 µM in test [4].
Regarding `NC1(C(=O)O)CC(=CP(=O)(O)O)C1` (stereo not drawn), in [5], the EC50 is 4.5 µM.
Turning to `NC(C(=O)O)c1ccc(P(=O)(O)O)cc1` (stereo in doubt) [listing 2 of 2 here], the outcome in [6], in [7], in test [8], in test [9], in [10] and in [11] was inactive. The outcome in test [12], in [13] and in test [14] was inactive.
For the compound `NC(C(=O)O)c1ccc(P(=O)(O)O)cc1` (single isomer, unassigned; (+)), the results for the half-maximal effective concentration (EC50) in [3] and in [4] were 48 µM and 3.2 µM, respectively.
Take `NC1(C(=O)O)CC1CP(=O)(O)O` (stereo not drawn): in [15], the EC50 was 0.5 µM. This counts as sub-micromolar.
Consider `NC(C(=O)O)c1ccc(CP(=O)(O)O)cc1` (stereo not drawn), for which binding in test [16] was put at a Kd of 3 µM.
